Experimental data from ChEMBL document CHEMBL1145255, “Synthesis and antifungal activity of 5-arylamino-4,7-dioxobenzo[b]thiophenes” (2005).
In brackets after ≈: the same amount, converted by molar mass.

Legend:
Format in all cases: functional
[1] = test system: Candida albicans; test: In vitro minimum inhibitory concentration against Candida albicans Berkout KCCM 50235 strain at 37 degree C after 1 day of treatment; conditions: KCCM 50235, 24 h
Procedure, shortened: (§1)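 Two-fold broth dilution MIC in modified Sabouraud dextrose broth, inoculum about 1 × 10⁵ cells/mL, incubated at 37 °C. MIC was read after 1 day for the Candida species and after 2 days for A. niger.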

[2] = test system: Aspergillus niger; test: In vitro minimum inhibitory concentration against Aspergillus niger KCTC 1231 strain at 37 degree C after 2 day of treatment; conditions: KCTC 1231, 48 h; procedure, shortened: as §1
[3] = test system: Candida tropicalis; test: In vitro minimum inhibitory concentration against Candida tropicalis Berkout KCCM 50662 strain at 37 degree C after 1 day of treatment; conditions: KCCM 50662, 24 h; procedure, shortened: as §1
[4] = test system: Pichia kudriavzevii; test: In vitro minimum inhibitory concentration against Candida krusei Berkout KCCM 11655 strain at 37 degree C after 1 day of treatment; conditions: KCCM 11655, 24 h; procedure, shortened: as §1

SMILES | MIC [1] [µg/mL] | MIC [2] [µg/mL] | MIC [3] [µg/mL] | MIC [4] [µg/mL]
COC(=O)c1cc2c(s1)C(=O)C(Cl)=C(Nc1ccc(I)cc1)C2=O | 6.3 (≈ 13.3 µM) | 3.2 (≈ 6.76 µM) | 1.6 (≈ 3.38 µM) | 25 (≈ 52.8 µM)
COC(=O)c1cc2c(s1)C(=O)C=CC2=O | > 50 | > 50 | 25 (≈ 113 µM) | > 50
COc1ccc(NC2=CC(=O)c3sc(CO)cc3C2=O)cc1 | 3.2 (≈ 10.1 µM) | 3.2 (≈ 10.1 µM) | 0.8 (≈ 2.54 µM) | 25 (≈ 79.3 µM)
COC(=O)c1cc2c(s1)C(=O)C=C(Nc1ccc(C)cc1)C2=O | 50 (≈ 153 µM) | 50 (≈ 153 µM) | 3.2 (≈ 9.78 µM) | 6.3 (≈ 19.2 µM)
Nc1nc(=O)[nH]cc1F [FLUCYTOSINE] | 6.3 (≈ 48.8 µM) | 12.5 (≈ 96.8 µM) | 12.5 (≈ 96.8 µM) | 6.3 (≈ 48.8 µM)
COC(=O)c1cc2c(s1)C(=O)C=C(Nc1ccc(I)cc1)C2=O | 50 (≈ 114 µM) | 50 (≈ 114 µM) | 0.2 (≈ 0.455 µM) | 6.3 (≈ 14.3 µM)
COC(=O)c1cc2c(s1)C(=O)C=C(Nc1ccc(Cl)cc1)C2=O | 50 (≈ 144 µM) | 50 (≈ 144 µM) | 6.3 (≈ 18.1 µM) | 25 (≈ 71.9 µM)
O=C1C(Nc2ccc(Cl)cc2)=C(Cl)C(=O)c2sc(CO)cc21 | 12.5 (≈ 35.3 µM) | > 50 | 0.4 (≈ 1.13 µM) | 1.6 (≈ 4.52 µM)
COC(=O)c1cc2c(s1)C(=O)C(Cl)=C(Nc1ccc(OC)cc1)C2=O | 3.2 (≈ 8.47 µM) | 50 (≈ 132 µM) | 6.3 (≈ 16.7 µM) | 3.2 (≈ 8.47 µM)
COC(=O)c1cc2c(s1)C(=O)C(Cl)=C(Nc1ccc(C(F)(F)F)cc1)C2=O | 12.5 (≈ 30.1 µM) | 50 (≈ 120 µM) | 1.6 (≈ 3.85 µM) | 25 (≈ 60.1 µM)
O=C1C(Nc2ccc(C(F)(F)F)cc2)=C(Cl)C(=O)c2sc(CO)cc21 | 50 (≈ 129 µM) | 50 (≈ 129 µM) | 0.4 (≈ 1.03 µM) | 3.2 (≈ 8.25 µM)
O=C1C(Nc2ccc(Br)cc2)=C(Cl)C(=O)c2sc(CO)cc21 | 50 (≈ 125 µM) | 50 (≈ 125 µM) | 0.8 (≈ 2.01 µM) | 0.8 (≈ 2.01 µM)
COC(=O)c1cc2c(s1)C(=O)C=C(Nc1ccc(O)cc1)C2=O | 50 (≈ 152 µM) | 50 (≈ 152 µM) | 0.4 (≈ 1.21 µM) | 12.5 (≈ 38 µM)
O=C1C=CC(=O)c2sc(CO)cc21 | > 50 | 50 (≈ 257 µM) | 25 (≈ 129 µM) | 50 (≈ 257 µM)
COC(=O)c1cc2c(s1)C(=O)C(Cl)=C(Nc1ccc(Cl)cc1)C2=O | 12.5 (≈ 32.7 µM) | 25 (≈ 65.4 µM) | 6.3 (≈ 16.5 µM) | 25 (≈ 65.4 µM)
O=C1C(Nc2ccc(F)cc2)=CC(=O)c2sc(CO)cc21 | 50 (≈ 165 µM) | 25 (≈ 82.4 µM) | 12.5 (≈ 41.2 µM) | > 25
Cc1ccc(NC2=C(Cl)C(=O)c3sc(CO)cc3C2=O)cc1 | 50 (≈ 150 µM) | 50 (≈ 150 µM) | 1.6 (≈ 4.79 µM) | 0.8 (≈ 2.4 µM)
O=C1C(Nc2ccc(I)cc2)=C(Cl)C(=O)c2sc(CO)cc21 | 50 (≈ 112 µM) | 50 (≈ 112 µM) | 1.6 (≈ 3.59 µM) | 1.6 (≈ 3.59 µM)
O=C1C(Nc2ccc(I)cc2)=CC(=O)c2sc(CO)cc21 | 50 (≈ 122 µM) | 3.2 (≈ 7.78 µM) | 1.6 (≈ 3.89 µM) | 25 (≈ 60.8 µM)
COC(=O)c1cc2c(s1)C(=O)C=C(Nc1ccc(OC)cc1)C2=O | > 50 | > 50 | 6.3 (≈ 18.3 µM) | 25 (≈ 72.8 µM)

SMILES | MIC [1] [µg/mL] | MIC [2] [µg/mL] | MIC [3] [µg/mL] | MIC [4] [µg/mL]
O=C1C(Nc2ccccc2)=C(Cl)C(=O)c2sc(CO)cc21 | 6.3 (≈ 19.7 µM) | 12.5 (≈ 39.1 µM) | 3.2 (≈ 10 µM) | 1.6 (≈ 5 µM)
COC(=O)c1cc2c(s1)C(=O)C=C(Nc1ccccc1)C2=O | 50 (≈ 160 µM) | 50 (≈ 160 µM) | 6.3 (≈ 20.1 µM) | 12.5 (≈ 39.9 µM)
COC(=O)c1cc2c(s1)C(=O)C(Cl)=C(Nc1ccc(Br)cc1)C2=O | 0.8 (≈ 1.87 µM) | 25 (≈ 58.6 µM) | 3.2 (≈ 7.5 µM) | 25 (≈ 58.6 µM)
O=C1C(Nc2ccc(Br)cc2)=CC(=O)c2sc(CO)cc21 | 50 (≈ 137 µM) | 3.2 (≈ 8.79 µM) | 12.5 (≈ 34.3 µM) | 3.2 (≈ 8.79 µM)
O=C1C(Nc2ccc(C(F)(F)F)cc2)=CC(=O)c2sc(CO)cc21 | 0.8 (≈ 2.26 µM) | 0.8 (≈ 2.26 µM) | 0.8 (≈ 2.26 µM) | 12.5 (≈ 35.4 µM)
COC(=O)c1cc2c(s1)C(=O)C(Cl)=C(Nc1ccccc1)C2=O | 0.8 (≈ 2.3 µM) | 12.5 (≈ 35.9 µM) | 3.2 (≈ 9.2 µM) | 6.3 (≈ 18.1 µM)
COc1ccc(NC2=C(Cl)C(=O)c3sc(CO)cc3C2=O)cc1 | 25 (≈ 71.5 µM) | 50 (≈ 143 µM) | 1.6 (≈ 4.57 µM) | 3.2 (≈ 9.15 µM)
COC(=O)c1cc2c(s1)C(=O)C(Cl)=C(Nc1ccc(F)cc1)C2=O | 12.5 (≈ 34.2 µM) | 12.5 (≈ 34.2 µM) | 6.3 (≈ 17.2 µM) | 25 (≈ 68.3 µM)
COC(=O)c1cc2c(s1)C(=O)C=C(Nc1ccc(Br)cc1)C2=O | 50 (≈ 127 µM) | 50 (≈ 127 µM) | 0.2 (≈ 0.51 µM) | 12.5 (≈ 31.9 µM)
O=C1C(Nc2ccc(O)cc2)=C(Cl)C(=O)c2sc(CO)cc21 | > 50 | > 50 | 25 (≈ 74.5 µM) | > 50
O=C1C(Nc2ccccc2)=CC(=O)c2sc(CO)cc21 | 50 (≈ 175 µM) | 0.8 (≈ 2.8 µM) | 0.8 (≈ 2.8 µM) | 6.3 (≈ 22.1 µM)
COC(=O)c1cc2c(s1)C(=O)C(Cl)=C(Nc1ccc(C)cc1)C2=O | 0.8 (≈ 2.21 µM) | 50 (≈ 138 µM) | 12.5 (≈ 34.5 µM) | 25 (≈ 69.1 µM)
Cc1ccc(NC2=CC(=O)c3sc(CO)cc3C2=O)cc1 | > 50 | 3.2 (≈ 10.7 µM) | 25 (≈ 83.5 µM) | 25 (≈ 83.5 µM)
COC(=O)c1cc2c(s1)C(=O)C=C(Nc1ccc(C(F)(F)F)cc1)C2=O | 50 (≈ 131 µM) | 50 (≈ 131 µM) | 12.5 (≈ 32.8 µM) | 1.6 (≈ 4.2 µM)
COC(=O)c1cc2c(s1)C(=O)C=C(Nc1ccc(F)cc1)C2=O | > 50 | > 50 | 25 (≈ 75.5 µM) | 25 (≈ 75.5 µM)
O=C1C(Nc2ccc(F)cc2)=C(Cl)C(=O)c2sc(CO)cc21 | 12.5 (≈ 37 µM) | 50 (≈ 148 µM) | 0.4 (≈ 1.18 µM) | 1.6 (≈ 4.74 µM)
O=C1C(Nc2ccc(Cl)cc2)=CC(=O)c2sc(CO)cc21 | > 50 | 25 (≈ 78.2 µM) | 12.5 (≈ 39.1 µM) | > 25
COC(=O)c1cc2c(s1)C(=O)C(Cl)=C(Nc1ccc(O)cc1)C2=O | 12.5 (≈ 34.4 µM) | 50 (≈ 137 µM) | 0.8 (≈ 2.2 µM) | 6.3 (≈ 17.3 µM)
O=C1C(Nc2ccc(O)cc2)=CC(=O)c2sc(CO)cc21 | 0.8 (≈ 2.65 µM) | 0.8 (≈ 2.65 µM) | 0.8 (≈ 2.65 µM) | 12.5 (≈ 41.5 µM)
